Reference: ChEMBL document CHEMBL1149106, “Design, synthesis, and evaluation of aza-peptide epoxides as selective and potent inhibitors of caspases-1, -3, -6, and -8” (J Med Chem, 2004)
The source made the active and inactive calls. The rule behind the calls is not given here.

Assays:
Caspase-3 (Homo sapiens) [1] = target: T1, Caspase-3 (Homo sapiens) (UniProt P42574); test: Second-order inhibition rate of caspase-3 was determined by progress curve method
T1 sequence (whole entry): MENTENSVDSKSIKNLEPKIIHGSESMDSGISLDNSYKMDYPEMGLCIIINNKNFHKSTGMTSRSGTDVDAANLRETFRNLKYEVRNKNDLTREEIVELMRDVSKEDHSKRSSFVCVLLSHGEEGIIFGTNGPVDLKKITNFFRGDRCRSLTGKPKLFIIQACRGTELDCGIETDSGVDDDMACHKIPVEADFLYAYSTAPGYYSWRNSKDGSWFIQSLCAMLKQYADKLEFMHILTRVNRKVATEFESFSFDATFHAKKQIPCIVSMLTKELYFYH
In short: (§1)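 Caspases-3, -6 and -8 were assayed in 50 mM HEPES, 100 mM NaCl, 0.1% (w/v) CHAPS, 10% (w/v) sucrose and 10 mM DTT, pH 7.4. Substrate: Cbz-DEVD-AFC or Cbz-DEVD-AMC.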

Caspase-1 (Homo sapiens) = target: T2, Caspase-1 (Homo sapiens) (UniProt P29466); test: Second-order inhibition rate of caspase-1 was determined by progress curve method
T2 sequence (whole entry): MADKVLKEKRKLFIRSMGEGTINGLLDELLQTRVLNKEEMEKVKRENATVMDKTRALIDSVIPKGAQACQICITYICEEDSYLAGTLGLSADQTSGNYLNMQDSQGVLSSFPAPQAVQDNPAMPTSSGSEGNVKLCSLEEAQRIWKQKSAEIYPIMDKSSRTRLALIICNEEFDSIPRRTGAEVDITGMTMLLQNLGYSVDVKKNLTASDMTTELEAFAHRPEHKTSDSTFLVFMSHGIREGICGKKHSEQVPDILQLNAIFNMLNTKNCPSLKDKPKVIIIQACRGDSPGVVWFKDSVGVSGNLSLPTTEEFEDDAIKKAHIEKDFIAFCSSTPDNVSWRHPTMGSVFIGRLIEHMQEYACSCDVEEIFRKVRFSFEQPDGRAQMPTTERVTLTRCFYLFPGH
In short: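 Caspase-1 assay buffer: 100 mM HEPES, 0.5 mM EDTA, 20% (v/v) glycerol, 5 mM DTT, pH 7.5. Substrate: Ac-YVAD-AMC.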

Caspase-6 (Homo sapiens) [2] = target: T3, Caspase-6 (Homo sapiens) (UniProt P55212); test: Second-order inhibition rate of caspase-6 was determined by progress curve method; in short: as §1
T3 sequence (whole entry): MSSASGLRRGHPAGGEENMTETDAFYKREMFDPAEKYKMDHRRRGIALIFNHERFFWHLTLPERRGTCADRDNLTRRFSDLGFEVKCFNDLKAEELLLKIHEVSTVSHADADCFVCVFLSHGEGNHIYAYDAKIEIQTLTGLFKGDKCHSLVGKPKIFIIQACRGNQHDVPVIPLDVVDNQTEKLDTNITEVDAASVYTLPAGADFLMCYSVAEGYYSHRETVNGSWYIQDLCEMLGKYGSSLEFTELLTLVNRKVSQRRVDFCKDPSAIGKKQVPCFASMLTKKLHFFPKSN

Caspase-8 (Homo sapiens) [3] = target: Caspase-8 (Homo sapiens) (UniProt Q14790); test: Second-order inhibition rate of caspase-8 was determined by progress curve method; in short: as §1
Caspase-6 (Homo sapiens) [4] = target: T3, Caspase-6 (Homo sapiens); test: Second-order inhibition rate of caspase-6 was determined by progress curve method; No inhibition; in short: as §1
Caspase-8 (Homo sapiens) [5] = target: Caspase-8 (Homo sapiens) (UniProt Q14790); test: Second-order inhibition rate of caspase-8 was determined by progress curve method; No inhibition; in short: as §1
Caspase-3 (Homo sapiens) [6] = target: T1, Caspase-3 (Homo sapiens); test: Second-order inhibition rate of caspase-3 was determined by progress curve method; No inhibition; in short: as §1

Sequence of Caspase-8 (Homo sapiens) (Q14790 217-374 limits assumed): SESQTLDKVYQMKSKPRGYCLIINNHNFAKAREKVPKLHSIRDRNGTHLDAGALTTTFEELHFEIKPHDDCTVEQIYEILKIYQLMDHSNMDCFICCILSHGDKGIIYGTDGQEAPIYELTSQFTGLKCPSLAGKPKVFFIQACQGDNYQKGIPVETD
Sequence of Caspase-8 (Homo sapiens) (Q14790 385-479 limits assumed): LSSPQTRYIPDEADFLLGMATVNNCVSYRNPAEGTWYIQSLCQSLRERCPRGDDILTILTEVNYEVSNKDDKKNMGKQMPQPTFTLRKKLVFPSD

Row | SMILES | k2 (Caspase-3 (Homo sapiens) [1]) [M⁻¹ s⁻¹] | k2 (Caspase-1 (Homo sapiens)) [M⁻¹ s⁻¹] | k2 (Caspase-6 (Homo sapiens) [2]) [M⁻¹ s⁻¹] | k2 (Caspase-8 (Homo sapiens) [3]) [M⁻¹ s⁻¹] | k2 (Caspase-6 (Homo sapiens) [4]) | k2 (Caspase-8 (Homo sapiens) [5]) | k2 (Caspase-3 (Homo sapiens) [6])
1 | CC(C)[C@H](NC(=O)[C@H](CCC(=O)O)NC(=O)OCc1ccccc1)C(=O)NN(CC(=O)O)C(=O)[C@H]1O[C@@H]1C(=O)NCCc1ccccc1 | 27300 | 41100 | 3130 | 72700 |  |  | 
2 | CC(C)[C@H](NC(=O)CCc1ccccc1)C(=O)N[C@@H](C)C(=O)NN(CC(=O)O)C(=O)[C@@H]1O[C@H]1C(=O)NCC(O)c1ccccc1 (some centres undefined) |  | 400 |  |  | inactive | inactive | inactive
3 | CC(C)[C@H](NC(=O)C(CCC(=O)O)NC(=O)[C@H](CC(=O)O)NC(=O)OCc1ccccc1)C(=O)NN(CC(=O)O)C(=O)[C@H]1O[C@@H]1C(=O)N[C@@H](Cc1ccccc1)C(N)=O (some centres undefined) | 722000 | 9250 | 6140 | 29600 |  |  | 
4 | CC(C)C[C@H](NC(=O)OCc1ccccc1)C(=O)NC(CCC(=O)O)C(=O)N[C@H](C(=O)NN(CC(=O)O)C(=O)[C@H]1O[C@@H]1C(=O)N[C@@H](C)C(=O)NCc1ccccc1)[C@@H](C)O (some centres undefined) | 1280 |  | 6660 | 44800 |  |  | 
5 | CCOC(=O)[C@H]1O[C@@H]1C(=O)N(CC(=O)O)NC(=O)[C@@H](NC(=O)OCc1ccccc1)C(C)C | 3650 |  | 350 | 1260 |  |  | 
6 | CC[C@H](C)[C@H](NC(=O)OCc1ccccc1)C(=O)N[C@@H](CCC(=O)O)C(=O)N[C@H](C(=O)NN(CC(=O)O)C(=O)[C@@H]1O[C@H]1C(=O)N[C@@H](C)C(=O)NCc1ccccc1)[C@@H](C)O | 3050 |  | 38200 | 56000 |  |  | 
7 | CC(C)[C@H](NC(=O)C(CCC(=O)O)NC(=O)[C@H](CC(=O)O)NC(=O)OCc1ccccc1)C(=O)NN(CC(=O)O)C(=O)[C@H]1O[C@@H]1C(=O)OCc1ccccc1 (some centres undefined) | 1.91e+06 | 54700 | 12700 | 188000 |  |  | 
8 | CC[C@H](C)[C@H](NC(=O)OCc1ccccc1)C(=O)N[C@@H](CCC(=O)O)C(=O)N[C@H](C(=O)NN(CC(=O)O)C(=O)[C@@H]1O[C@H]1C(=O)OCc1ccccc1)[C@@H](C)O | 3110 | 13000 | 45400 | 4560 |  |  | 
9 | CC(C)C[C@H](NC(=O)OCc1ccccc1)C(=O)NC(CCC(=O)O)C(=O)N[C@H](C(=O)NN(CC(=O)O)C(=O)[C@H]1O[C@@H]1C(=O)OCc1ccccc1)[C@@H](C)O (some centres undefined) | 3520 | 43500 | 10300 | 72700 |  |  | 
10 | CC(C)[C@H](NC(=O)CCc1ccccc1)C(=O)N[C@@H](C)C(=O)NN(CC(=O)O)C(=O)[C@@H]1O[C@H]1C(=O)N[C@@H](C)C(=O)NCc1ccccc1 |  | 270 |  |  | inactive | inactive | inactive
11 | CC(C)[C@H](NC(=O)CCc1ccccc1)C(=O)N[C@@H](C)C(=O)NN(CC(=O)O)C(=O)[C@H]1O[C@@H]1C(=O)N[C@@H](Cc1ccccc1)C(N)=O | 625 | 32700 | 65 | 390 |  |  | 
12 | CC(C)[C@H](NC(=O)OCc1ccccc1)C(=O)NN(CC(=O)O)C(=O)[C@H]1O[C@@H]1c1ccc(Cl)cc1 | 145 |  |  |  | inactive | inactive | 
13 | CC(C)[C@H](NC(=O)CCc1ccccc1)C(=O)N[C@@H](C)C(=O)NN(CC(=O)O)C(=O)[C@@H]1O[C@H]1C(=O)NCc1ccccc1 |  | 1630 |  |  | inactive | inactive | inactive
14 | CC(C)[C@H](NC(=O)C(CCC(=O)O)NC(=O)[C@H](CC(=O)O)NC(=O)OCc1ccccc1)C(=O)NN(CC(=O)O)C(=O)[C@H]1O[C@@H]1C(=O)NCc1ccccc1 (some centres undefined) | 1.09e+06 | 25400 | 6000 | 84400 |  |  | 
15 | CC(C)[C@H](NC(=O)CCc1ccccc1)C(=O)N[C@@H](C)C(=O)NN(CC(=O)O)C(=O)[C@@H]1O[C@H]1C(=O)NCCc1ccccc1 |  | 950 |  |  | inactive | inactive | inactive
16 | CC(C)[C@H](NC(=O)OCc1ccccc1)C(=O)NN(CC(=O)O)C(=O)[C@H]1O[C@@H]1C(=O)O | 1110 |  | 90 | 370 |  |  | 

Row | SMILES | k2 (Caspase-3 (Homo sapiens) [1]) [M⁻¹ s⁻¹] | k2 (Caspase-1 (Homo sapiens)) [M⁻¹ s⁻¹] | k2 (Caspase-6 (Homo sapiens) [2]) [M⁻¹ s⁻¹] | k2 (Caspase-8 (Homo sapiens) [3]) [M⁻¹ s⁻¹] | k2 (Caspase-6 (Homo sapiens) [4]) | k2 (Caspase-8 (Homo sapiens) [5]) | k2 (Caspase-3 (Homo sapiens) [6])
17 | CC(C)[C@H](NC(=O)CCc1ccccc1)C(=O)N[C@@H](C)C(=O)NN(CC(=O)O)C(=O)[C@H]1O[C@@H]1C(=O)N[C@@H](Cc1ccc(O)cc1)C(N)=O | 87 | 3250 | 11 | 125 |  |  | 
18 | CC[C@H](C)[C@H](NC(=O)OCc1ccccc1)C(=O)N[C@@H](CCC(=O)O)C(=O)N[C@H](C(=O)NN(CC(=O)O)C(=O)[C@H]1O[C@@H]1C(=O)OCc1ccccc1)[C@@H](C)O | 9500 | 45800 | 86200 | 58500 |  |  | 
19 | CC(C)[C@H](NC(=O)CCc1ccccc1)C(=O)N[C@@H](C)C(=O)NN(CC(=O)O)C(=O)[C@H]1O[C@@H]1C(=O)NCCc1ccccc1 | 1110 | 17100 | 130 | 10100 |  |  | 
20 | CC(C)[C@H](NC(=O)CCc1ccccc1)C(=O)N[C@@H](C)C(=O)NN(CC(=O)O)C(=O)[C@H]1O[C@@H]1C(=O)NCc1ccccc1 | 1610 | 65900 | 155 | 9360 |  |  | 
21 | CC(C)[C@H](NC(=O)[C@H](CCC(=O)O)NC(=O)OCc1ccccc1)C(=O)NN(CC(=O)O)C(=O)[C@@H]1O[C@H]1C(=O)N[C@@H](Cc1ccccc1)C(N)=O | 470 | 1040 | 25 |  |  |  | 
22 | CCOC(=O)[C@@H]1O[C@H]1C(=O)N(CC(=O)O)NC(=O)[C@@H](NC(=O)[C@H](CCC(=O)O)NC(=O)[C@@H](NC(=O)OCc1ccccc1)[C@@H](C)CC)[C@@H](C)O | 2630 | 13300 | 34000 | 8800 |  |  | 
23 | CC[C@H](C)[C@H](NC(=O)OCc1ccccc1)C(=O)N[C@@H](CCC(=O)O)C(=O)N[C@H](C(=O)NN(CC(=O)O)C(=O)[C@@H]1O[C@H]1C(=O)NCc1ccccc1)[C@@H](C)O | 6500 | 18100 | 60100 | 6500 |  |  | 
24 | CC(C)[C@H](NC(=O)CCc1ccccc1)C(=O)N[C@@H](C)C(=O)NN(CC(=O)O)C(=O)[C@@H]1O[C@H]1C(=O)N[C@@H](Cc1ccccc1)C(N)=O |  | 330 |  |  | inactive | inactive | inactive
25 | CC(C)[C@H](NC(=O)OCc1ccccc1)C(=O)NN(CC(=O)O)C(=O)[C@H]1O[C@@H]1CCc1ccccc1 | 310 |  | 44 | 180 |  |  | 
26 | CCNC(=O)[C@H]1O[C@@H]1C(=O)N(CC(=O)O)NC(=O)[C@H](C)NC(=O)[C@@H](NC(=O)CCc1ccccc1)C(C)C | 1910 |  | 142 | 6050 |  |  | 
27 | CC(C)[C@H](NC(=O)CCc1ccccc1)C(=O)N[C@@H](C)C(=O)NN(CC(=O)O)C(=O)[C@H]1O[C@@H]1C(=O)N[C@@H](C)C(=O)NCc1ccccc1 | 260 | 13400 | 25 | 140 |  |  | 
28 | CC(C)[C@H](NC(=O)CCc1ccccc1)C(=O)N[C@@H](C)C(=O)NN(CC(=O)O)C(=O)[C@@H]1O[C@H]1C(=O)OCc1ccccc1 |  | 1860 | 15 | 185 |  |  | inactive
29 | CC(C)[C@H](NC(=O)CCc1ccccc1)C(=O)N[C@@H](C)C(=O)NN(CC(=O)O)C(=O)[C@H]1O[C@@H]1C(=O)NCC(O)c1ccccc1 (some centres undefined) | 510 | 12200 | 63 | 4090 |  |  | 
30 | CC(C)C[C@H](NC(=O)OCc1ccccc1)C(=O)NC(CCC(=O)O)C(=O)N[C@H](C(=O)NN(CC(=O)O)C(=O)[C@H]1O[C@@H]1C(=O)NCCc1ccccc1)[C@@H](C)O (some centres undefined) | 2550 |  | 10000 | 53300 |  |  | 
31 | CC(C)[C@H](NC(=O)CCc1ccccc1)C(=O)N[C@@H](C)C(=O)NN(CC(=O)O)C(=O)[C@H]1O[C@@H]1C(=O)OCCc1ccccc1 | 2110 | 56600 | 240 | 3780 |  |  | 
32 | CC(C)C[C@H](NC(=O)[C@H]1O[C@@H]1C(=O)N(CC(=O)O)NC(=O)[C@H](C)NC(=O)[C@@H](NC(=O)CCc1ccccc1)C(C)C)C(N)=O | 420 | 26100 | 71 | 315 |  |  | 
